Reference: ChEMBL document CHEMBL1137643, “In vitro and in vivo activities of novel fluoroquinolones alone and in combination with clarithromycin against clinically isolated Mycobacterium avium complex strains in Japan” (2007)
Values after ≈ are worked out from the molar mass of the structure shown.

Legend:
Assay type in all cases: functional
[1] = tested on: Mycobacterium avium complex sp.; assay: Antimycobacterial activity against Mycobacterium avium complex N018 infected C57BL/6J mouse assessed as liver bacterial count at 200 mg/kg/day dosed through gavage route administered for 28 days post bacterial challenge measured 2 days after last dose
In short: (§1)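 Mice given 1.0 × 10^7 to 3.0 × 10^7 CFU in 100 μl via tail vein; daily gavage dosing began day 21 for 28 days; distilled-water controls. Sacrifice 48 h after last dose. Organ portions homogenized in 1 ml saline, diluted in 7H9, plated on 7H10; log10 CFU/organ, mean ± SEM, 5 mice/group. Experiment run twice; ANOVA with Fisher's PLSD.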

[2] = tested on: Mycobacterium avium complex sp.; assay: Antimycobacterial activity against Mycobacterium avium complex N018 infected C57BL/6J mouse assessed as lung bacterial count at 200 mg/kg/day dosed through gavage route administered for 28 days post bacterial challenge measured 2 days after last dose; in short: as §1
[3] = tested on: Mycobacterium avium complex sp.; assay: Antimycobacterial activity against Mycobacterium avium complex N018 infected C57BL/6J mouse assessed as spleen bacterial count at 200 mg/kg/day dosed through gavage route administered for 28 days post bacterial challenge measured 2 days after last dose; in short: as §1
Mycobacterium avium [4] = assay: Antimycobacterial activity against Mycobacterium avium JATA51-01 after 14 days by broth microdilution method; conditions: JATA51-01, 336 h
In short: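 Broth microdilution in 7H9 (10% OADC, 0.05% Tween 80, 0.2% glycerol); twofold drug dilutions, final 0.125–128 μg/ml; inoculum 1.0 × 10^5 CFU/well from 7-day 37°C subculture of 21-day 7H10 colonies; 14 days at 37°C; MIC = lowest concentration with complete growth inhibition; triplicate.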

[5] = tested on: Mycobacterium intracellulare; assay: Antimycobacterial activity against Mycobacterium intracellular JATA52-01 after 14 days by broth microdilution method; conditions: JATA52-01, 336 h
In short: (§2)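 Broth microdilution in Middlebrook 7H9 (OADC, Tween 80, glycerol); twofold dilutions giving final 0.125–128 μg/ml; inoculum 1.0 × 10^5 CFU/well; 14 days at 37°C. MIC = lowest concentration completely inhibiting growth. Triplicate tests. Inocula from 7H10 agar colonies (21 days) subcultured in 7H9 for 7 days at 37°C, stored at −80°C.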

[6] = tested on: Mycobacterium avium complex sp.; assay: Antimycobacterial activity against Mycobacterium avium complex N016 after 14 days by broth microdilution method; conditions: N016, 336 h; in short: as §2
[7] = tested on: Mycobacterium avium complex sp.; assay: Antimycobacterial activity against Mycobacterium avium complex N018 after 14 days by broth microdilution method; conditions: N018, 336 h; in short: as §2
[8] = tested on: Mycobacterium avium complex sp.; assay: Antimycobacterial activity against Mycobacterium avium complex N084 after 14 days by broth microdilution method; conditions: N084, 336 h; in short: as §2
[9] = tested on: Mycobacterium avium complex sp.; assay: Antimycobacterial activity against Mycobacterium avium complex after 14 days by broth microdilution method; conditions: 336 h; in short: as §2
Mycobacterium avium [10] = assay: Antimycobacterial activity against Mycobacterium avium JATA51-01 infected C57BL/6J mouse assessed as lung bacterial count at 200 mg/kg/day dosed through gavage route administered for 28 days post bacterial challenge measured 2 days after last dose
In short: (§3)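 Mice infected via tail vein with 1.0 × 10^7 to 3.0 × 10^7 CFU in 100 μl saline; daily oral gavage started day 21, for 28 days; distilled-water controls; sacrificed 48 h after last dose; lungs, liver, spleen homogenized in saline, serially diluted in 7H9, plated on 7H10 agar; log10 CFU/organ, mean ± SEM, 5 mice/group; ANOVA with Fisher's PLSD; experiment done twice.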

Mycobacterium avium [11] = assay: Antimycobacterial activity against Mycobacterium avium JATA51-01 infected C57BL/6J mouse assessed as liver bacterial count at 200 mg/kg/day dosed through gavage route administered for 28 days post bacterial challenge measured 2 days after last dose; in short: as §3
Mycobacterium avium [12] = assay: Antimycobacterial activity against Mycobacterium avium JATA51-01 infected C57BL/6J mouse assessed as spleen bacterial count at 200 mg/kg/day dosed through gavage route administered for 28 days post bacterial challenge measured 2 days after last dose; in short: as §3
[13] = tested on: Mycobacterium intracellulare; assay: Antimycobacterial activity against Mycobacterium intracellular JATA52-01 infected C57BL/6J mouse assessed as lung bacterial count at 200 mg/kg/day dosed through gavage route administered for 28 days post bacterial challenge measured 2 days after last dose; in short: as §1
[14] = tested on: Mycobacterium intracellulare; assay: Antimycobacterial activity against Mycobacterium intracellular JATA52-01 infected C57BL/6J mouse assessed as liver bacterial count at 200 mg/kg/day dosed through gavage route administered for 28 days post bacterial challenge measured 2 days after last dose; in short: as §1
[15] = tested on: Mycobacterium intracellulare; assay: Antimycobacterial activity against Mycobacterium intracellular JATA52-01 infected C57BL/6J mouse assessed as spleen bacterial count at 200 mg/kg/day dosed through gavage route administered for 28 days post bacterial challenge measured 2 days after last dose; in short: as §1
[16] = tested on: Mycobacterium avium complex sp.; assay: Antimycobacterial activity against Mycobacterium avium complex N016 infected C57BL/6J mouse assessed as lung bacterial count at 200 mg/kg/day dosed through gavage route administered for 28 days post bacterial challenge measured 2 days after last dose; in short: as §1
[17] = tested on: Mycobacterium avium complex sp.; assay: Antimycobacterial activity against Mycobacterium avium complex N016 infected C57BL/6J mouse assessed as liver bacterial count at 200 mg/kg/day dosed through gavage route administered for 28 days post bacterial challenge measured 2 days after last dose; in short: as §1
[18] = tested on: Mycobacterium avium complex sp.; assay: Antimycobacterial activity against Mycobacterium avium complex N016 infected C57BL/6J mouse assessed as spleen bacterial count at 200 mg/kg/day dosed through gavage route administered for 28 days post bacterial challenge measured 2 days after last dose; in short: as §1
[19] = tested on: Mycobacterium avium complex sp.; assay: Antimycobacterial activity against Mycobacterium avium complex N084 infected C57BL/6J mouse assessed as lung bacterial count at 200 mg/kg/day dosed through gavage route administered for 28 days post bacterial challenge measured 2 days after last dose; in short: as §1
[20] = tested on: Mycobacterium avium complex sp.; assay: Antimycobacterial activity against Mycobacterium avium complex N084 infected C57BL/6J mouse assessed as liver bacterial count at 200 mg/kg/day dosed through gavage route administered for 28 days post bacterial challenge measured 2 days after last dose; in short: as §1
[21] = tested on: Mycobacterium avium complex sp.; assay: Antimycobacterial activity against Mycobacterium avium complex N084 infected C57BL/6J mouse assessed as spleen bacterial count at 200 mg/kg/day dosed through gavage route administered for 28 days post bacterial challenge measured 2 days after last dose; in short: as §1
[22] = tested on: Mycobacterium avium complex sp.; assay: Antimycobacterial activity against Mycobacterium avium complex N018 infected C57BL/6J mouse assessed as spleen bacterial count at 100 mg/kg/day dosed through gavage route administered for 28 days post bacterial challenge measured 2 days after last dose; in short: as §1
[23] = tested on: Mycobacterium avium complex sp.; assay: Antimycobacterial activity against Mycobacterium avium complex N084 infected C57BL/6J mouse assessed as lung bacterial count at 100 mg/kg/day dosed through gavage route administered for 28 days post bacterial challenge measured 2 days after last dose; in short: as §1
Mycobacterium avium [24] = assay: Antimycobacterial activity against Mycobacterium avium JATA51-01 infected C57BL/6J mouse assessed as lung bacterial count at 100 mg/kg/day dosed through gavage route administered for 28 days post bacterial challenge measured 2 days after last dose; in short: as §3
Mycobacterium avium [25] = assay: Antimycobacterial activity against Mycobacterium avium JATA51-01 infected C57BL/6J mouse assessed as liver bacterial count at 100 mg/kg/day dosed through gavage route administered for 28 days post bacterial challenge measured 2 days after last dose; in short: as §3
Mycobacterium avium [26] = assay: Antimycobacterial activity against Mycobacterium avium JATA51-01 infected C57BL/6J mouse assessed as spleen bacterial count at 100 mg/kg/day dosed through gavage route administered for 28 days post bacterial challenge measured 2 days after last dose; in short: as §3
[27] = tested on: Mycobacterium intracellulare; assay: Antimycobacterial activity against Mycobacterium intracellular JATA52-01 infected C57BL/6J mouse assessed as lung bacterial count at 100 mg/kg/day dosed through gavage route administered for 28 days post bacterial challenge measured 2 days after last dose; in short: as §1
[28] = tested on: Mycobacterium intracellulare; assay: Antimycobacterial activity against Mycobacterium intracellular JATA52-01 infected C57BL/6J mouse assessed as liver bacterial count at 100 mg/kg/day dosed through gavage route administered for 28 days post bacterial challenge measured 2 days after last dose; in short: as §1
[29] = tested on: Mycobacterium intracellulare; assay: Antimycobacterial activity against Mycobacterium intracellular JATA52-01 infected C57BL/6J mouse assessed as spleen bacterial count at 100 mg/kg/day dosed through gavage route administered for 28 days post bacterial challenge measured 2 days after last dose; in short: as §1
[30] = tested on: Mycobacterium avium complex sp.; assay: Antimycobacterial activity against Mycobacterium avium complex N016 infected C57BL/6J mouse assessed as lung bacterial count at 100 mg/kg/day dosed through gavage route administered for 28 days post bacterial challenge measured 2 days after last dose; in short: as §1
[31] = tested on: Mycobacterium avium complex sp.; assay: Antimycobacterial activity against Mycobacterium avium complex N016 infected C57BL/6J mouse assessed as liver bacterial count at 100 mg/kg/day dosed through gavage route administered for 28 days post bacterial challenge measured 2 days after last dose; in short: as §1
[32] = tested on: Mycobacterium avium complex sp.; assay: Antimycobacterial activity against Mycobacterium avium complex N016 infected C57BL/6J mouse assessed as spleen bacterial count at 100 mg/kg/day dosed through gavage route administered for 28 days post bacterial challenge measured 2 days after last dose; in short: as §1
[33] = tested on: Mycobacterium avium complex sp.; assay: Antimycobacterial activity against Mycobacterium avium complex N018 infected C57BL/6J mouse assessed as lung bacterial count at 100 mg/kg/day dosed through gavage route administered for 28 days post bacterial challenge measured 2 days after last dose; in short: as §1
[34] = tested on: Mycobacterium avium complex sp.; assay: Antimycobacterial activity against Mycobacterium avium complex N018 infected C57BL/6J mouse assessed as liver bacterial count at 100 mg/kg/day dosed through gavage route administered for 28 days post bacterial challenge measured 2 days after last dose; in short: as §1
[35] = tested on: Mycobacterium avium complex sp.; assay: Antimycobacterial activity against Mycobacterium avium complex N084 infected C57BL/6J mouse assessed as liver bacterial count at 100 mg/kg/day dosed through gavage route administered for 28 days post bacterial challenge measured 2 days after last dose; in short: as §1
[36] = tested on: Mycobacterium avium complex sp.; assay: Antimycobacterial activity against Mycobacterium avium complex N084 infected C57BL/6J mouse assessed as spleen bacterial count at 100 mg/kg/day dosed through gavage route administered for 28 days post bacterial challenge measured 2 days after last dose; in short: as §1

| SMILES | log10cfu [1] | log10cfu [2] | log10cfu [3] | MIC (Mycobacterium avium [4]) [µg/mL] | MIC [5] [µg/mL] | MIC [6] [µg/mL] | MIC [7] [µg/mL] | MIC [8] [µg/mL] | MIC90 [9] [µg/mL] | log10cfu (Mycobacterium avium [10]) | log10cfu (Mycobacterium avium [11]) | log10cfu (Mycobacterium avium [12]) | log10cfu [13] | log10cfu [14] | log10cfu [15] | log10cfu [16] | log10cfu [17] | log10cfu [18] | log10cfu [19] | log10cfu [20] | also measured |
| --- | --- | --- | --- | --- | --- | --- | --- | --- | --- | --- | --- | --- | --- | --- | --- | --- | --- | --- | --- | --- | --- |
| CC[C@H]1OC(=O)[C@H](C)[C@@H](O[C@H]2C[C@@](C)(OC)[C@@H](O)[C@H](C)O2)[C@H](C)[C@@H](O[C@@H]2O[C@H](C)C[C@H](N(C)C)[C@H]2O)[C@](C)(OC)C[C@@H](C)C(=O)[C@H](C)[C@@H](O)[C@]1(C)O [CLARITHROMYCIN] | 5.03 | 2.18 | 4.06 | 2 (≈ 2.67 µM) | 0.5 (≈ 0.668 µM) | 2 (≈ 2.67 µM) | 0.5 (≈ 0.668 µM) | 0.5 (≈ 0.668 µM) | 64 (≈ 85.6 µM) | 7.1 | 8.12 | 7.1 | 3.17 | 3.2 | 3.16 | 3.94 | 5.91 | 5.36 | 5.28 | 4.58 | log10cfu [21]: 4.3 |
| COc1c(N2C[C@@H]3CCCN[C@@H]3C2)c(F)cc2c(=O)c(C(=O)O)cn(C3CC3)c12 [MOXIFLOXACIN] | – | – | – | – | 0.5 (≈ 1.25 µM) | 0.5 (≈ 1.25 µM) | 0.5 (≈ 1.25 µM) | 0.5 (≈ 1.25 µM) | 2 (≈ 4.98 µM) | – | – | – | – | – | – | – | – | – | – | – | log10cfu [22]: 6.6; log10cfu [23]: 7.9; log10cfu (Mycobacterium avium [24]): 8.83; log10cfu (Mycobacterium avium [25]): 9.68; log10cfu (Mycobacterium avium [26]): 9.18; log10cfu [27]: 4.83; log10cfu [28]: 4.76; log10cfu [29]: 4.15; log10cfu [30]: 5.35; log10cfu [31]: 6.53; log10cfu [32]: 6.6; log10cfu [33]: 5.79; log10cfu [34]: 7.09; log10cfu [35]: 7.78; log10cfu [36]: 7.39 |
| COc1c(N2CCNC(C)C2)c(F)cc2c(=O)c(C(=O)O)cn(C3CC3)c12 (stereo not drawn) [GATIFLOXACIN] | – | – | – | 2 (≈ 5.33 µM) | 1 (≈ 2.66 µM) | 0.5 (≈ 1.33 µM) | 1 (≈ 2.66 µM) | 1 (≈ 2.66 µM) | 4 (≈ 10.7 µM) | – | – | – | – | – | – | – | – | – | – | – | log10cfu [22]: 6.75; log10cfu [23]: 8.14; log10cfu (Mycobacterium avium [24]): 8.9; log10cfu (Mycobacterium avium [25]): 9.91; log10cfu (Mycobacterium avium [26]): 9.18; log10cfu [27]: 5.32; log10cfu [28]: 5.15; log10cfu [29]: 4.41; log10cfu [30]: 5.48; log10cfu [31]: 6.6; log10cfu [32]: 6.81; log10cfu [33]: 5.96; log10cfu [34]: 7.21; log10cfu [35]: 8; log10cfu [36]: 7.6 |
| C[C@H]1COc2c(N3CCN(C)CC3)c(F)cc3c(=O)c(C(=O)O)cn1c23.C[C@H]1COc2c(N3CCN(C)CC3)c(F)cc3c(=O)c(C(=O)O)cn1c23.O [LEVOFLOXACIN] | 7.4 | 6.01 | 6.82 | 4 | 4 | 2 | 4 | 8 | 16 | 9.01 | 9.92 | 9.38 | 5.47 | 5.16 | 4.48 | 5.48 | 6.52 | 6.72 | 7.82 | 7.77 | log10cfu [21]: 7.58 |
